Data reported in ChEMBL document CHEMBL4325893, “Synthesis and antibacterial profiles of targeted triclosan derivatives” (2019).
Values after ≈ are worked out from the molar mass of the structure shown.

Legend:
[1] = Antibacterial activity against Salmonella enterica subspecies enterica serotype Infantis OCC 2133 after 18 hrs; assay type: functional, Salmonella enterica subsp. enterica serovar Infantis; settings: OCC 2133, 18 h
How it was run: (§1)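 Broth microdilution in Nutrient Broth No. 2; stocks in ethanol diluted to 0.01–128 µg/ml (triclosan) or 0.25–256 µg/ml (glycosides). Overnight 37 °C NB2 cultures diluted 1 in 10^4 in saline and added to the dilutions. Incubation at 37 °C with agitation, OD read every 15 min; MIC is the lowest concentration preventing any OD rise after 18 h.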

Staphylococcus aureus [2] = test: Antibacterial activity against Staphylococcus aureus OCC 104 after 18 hrs; assay type: functional; settings: OCC 104, 18 h; how it was run: as §1
Enterococcus faecalis = test: Antibacterial activity against Enterococcus faecalis ATCC 29212 after 18 hrs; assay type: functional; settings: ATCC 29212, 18 h; how it was run: as §1
Escherichia coli [3] = test: Antibacterial activity against Escherichia coli OCC 122 after 18 hrs; assay type: functional; settings: OCC 122, 18 h; how it was run: as §1
Bacillus cereus = test: Antibacterial activity against Bacillus cereus ATCC 14579 after 18 hrs; assay type: functional; settings: ATCC 14579, 18 h; how it was run: as §1
Staphylococcus aureus [4] = test: Antibacterial activity against Staphylococcus aureus OCC 106 after 18 hrs; assay type: functional; settings: OCC 106, 18 h; how it was run: as §1
Streptococcus pyogenes = test: Antibacterial activity against Streptococcus pyogenes ATCC 19615 after 18 hrs; assay type: functional; settings: ATCC 19615, 18 h
How it was run: (§2)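 Broth microdilution in Nutrient Broth No. 2. Ethanol stocks were diluted in broth to 0.01–128 µg/ml for triclosan and 0.25–256 µg/ml for glycosides. Overnight 37°C NB2 cultures were diluted 1 in 10^4 in saline and added to the wells. Plates were incubated at 37°C with OD read every 15 min after agitation. MIC was the lowest concentration giving no OD increase at 18 h.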

[5] = Antibacterial activity against Enterobacter cloacae ATCC 13047 after 18 hrs; assay type: functional, Enterobacter cloacae subsp. cloacae; settings: ATCC 13047, 18 h; how it was run: as §1
Proteus vulgaris = test: Antibacterial activity against Proteus vulgaris OCC 195 after 18 hrs; assay type: functional; settings: OCC 195, 18 h; how it was run: as §1
Staphylococcus aureus [6] = test: Antibacterial activity against Staphylococcus aureus ATCC 29213 after 18 hrs; assay type: functional; settings: ATCC 29213, 18 h; how it was run: as §1
[7] = tested on: Staphylococcus epidermidis; test: Antibacterial activity against Staphylococcus epidermidis ATCC 14990 after 18 hrs; assay type: functional; settings: ATCC 14990, 18 h; how it was run: as §1
Pseudomonas aeruginosa = test: Antibacterial activity against Pseudomonas aeruginosa ATCC 27853 after 18 hrs; assay type: functional; settings: ATCC 27853, 18 h; how it was run: as §1
[8] = tested on: Salmonella enterica subsp. enterica serovar Abony; test: Antibacterial activity against Salmonella enterica subspecies enterica serotype Abony NCTC 6017 after 18 hrs; assay type: functional; settings: NCTC 6017, 18 h; how it was run: as §1
Streptococcus pneumoniae = test: Antibacterial activity against Streptococcus pneumoniae 6305 after 18 hrs; assay type: functional; settings: Streptococcus pneumoniae, 6305, 18 h; how it was run: as §2
Hafnia alvei = test: Antibacterial activity against Hafnia alvei 13337 after 18 hrs; assay type: functional; settings: Hafnia alvei, 13337, 18 h; how it was run: as §1
[9] = Antibacterial activity against Salmonella enterica subspecies enterica serotype Poona NCTC 4840 after 18 hrs; assay type: functional, Salmonella enterica subsp. enterica serovar Poona; settings: NCTC 4840, 18 h; how it was run: as §1
[10] = Antibacterial activity against Salmonella enterica subspecies enterica serotype Arizonae OCC 706 after 18 hrs; assay type: functional, Salmonella enterica subsp. enterica serovar Arizonae; settings: OCC 706, 18 h; how it was run: as §1
[11] = tested on: Staphylococcus epidermidis; test: Antibacterial activity against Staphylococcus epidermidis 155 after 18 hrs; assay type: functional; settings: Staphylococcus epidermidis, 155, 18 h; how it was run: as §1
Escherichia coli [12] = test: Antibacterial activity against Escherichia coli ATCC 8739 after 18 hrs; assay type: functional; settings: ATCC 8739, 18 h; how it was run: as §1
Klebsiella pneumoniae = test: Antibacterial activity against Klebsiella pneumoniae ATCC 13883 after 18 hrs; assay type: functional; settings: ATCC 13883, 18 h; how it was run: as §1
Cronobacter sakazakii = test: Antibacterial activity against Cronobacter sakazakii 29544 after 18 hrs; assay type: functional; settings: Cronobacter sakazakii, 29544, 18 h; how it was run: as §1
Klebsiella aerogenes = test: Antibacterial activity against Enterobacter aerogenes ATCC 13048 after 18 hrs; assay type: functional; settings: ATCC 13048, 18 h; how it was run: as §1
Salmonella enteritidis = test: Antibacterial activity against Salmonella enterica subspecies enterica serotype Enteritidis 13076 after 18 hrs; assay type: functional, Salmonella enterica subsp. enterica serovar Enteritidis; settings: Salmonella enterica, 13076, 18 h; how it was run: as §1
Staphylococcus aureus [13] = test: Antibacterial activity against Staphylococcus aureus ATCC 6538P after 18 hrs; assay type: functional; how it was run: as §1
Escherichia coli [14] = test: Antibacterial activity against Escherichia coli ATCC 35218 after 18 hrs; assay type: functional; settings: ATCC 35218, 18 h; how it was run: as §1
[15] = Antibacterial activity against Salmonella enterica subspecies enterica serotype Indiana OCC 597 after 18 hrs; assay type: functional, Salmonella enterica subsp. enterica serovar Indiana; settings: OCC 597, 18 h; how it was run: as §1
Salmonella typhimurium = test: Antibacterial activity against Salmonella enterica subspecies enterica serotype typhimurium ATCC 14028 after 18 hrs; assay type: functional, Salmonella enterica subsp. enterica serovar Typhimurium; settings: ATCC 14028, 18 h; how it was run: as §1
Proteus mirabilis = test: Antibacterial activity against Proteus mirabilis ATCC 12453 after 18 hrs; assay type: functional; settings: ATCC 12453, 18 h; how it was run: as §1

MIC [1]: 2 to 16 mg/L (≈ 4.43 to 35.4 µM) | MIC (Staphylococcus aureus [2]): 0.5 mg/L (≈ 1.11 µM) | MIC (Enterococcus faecalis): 128 mg/L (≈ 283 µM) | MIC (Escherichia coli [3]): 0.5 to 32 mg/L (≈ 1.11 to 70.8 µM) | MIC (Bacillus cereus): 256 mg/L (≈ 567 µM) | MIC (Staphylococcus aureus [4]): 0.5 mg/L (≈ 1.11 µM) | MIC (Streptococcus pyogenes): 128 mg/L (≈ 283 µM) | MIC [5]: 0.5 mg/L (≈ 1.11 µM) | MIC (Proteus vulgaris): 8 mg/L (≈ 17.7 µM) | MIC (Staphylococcus aureus [6]): 0.5 mg/L (≈ 1.11 µM) | MIC [7]: 0.5 mg/L (≈ 1.11 µM) | MIC (Pseudomonas aeruginosa): > 256 mg/L | MIC [8]: 2 to 16 mg/L (≈ 4.43 to 35.4 µM) | MIC (Streptococcus pneumoniae): 128 mg/L (≈ 283 µM) | MIC (Hafnia alvei): 0.5 mg/L (≈ 1.11 µM) | MIC [9]: 2 to 16 mg/L (≈ 4.43 to 35.4 µM) | MIC [10]: 2 to 16 mg/L (≈ 4.43 to 35.4 µM) | MIC [11]: 0.5 mg/L (≈ 1.11 µM) | MIC (Escherichia coli [12]): 0.5 to 32 mg/L (≈ 1.11 to 70.8 µM) | MIC (Klebsiella pneumoniae): 0.5 mg/L (≈ 1.11 µM) | MIC (Cronobacter sakazakii): 8 mg/L (≈ 17.7 µM) | MIC (Klebsiella aerogenes): 8 mg/L (≈ 17.7 µM) | MIC (Salmonella enteritidis): 2 to 16 mg/L (≈ 4.43 to 35.4 µM) | MIC (Staphylococcus aureus [13]): 0.5 mg/L (≈ 1.11 µM) | MIC (Escherichia coli [14]): 0.5 to 32 mg/L (≈ 1.11 to 70.8 µM) | MIC [15]: 2 to 16 mg/L (≈ 4.43 to 35.4 µM) | MIC (Salmonella typhimurium): 2 to 16 mg/L (≈ 4.43 to 35.4 µM) | MIC (Proteus mirabilis): 4 mg/L (≈ 8.86 µM)
SMILES: OC[C@H]1O[C@@H](Oc2cc(Cl)ccc2Oc2ccc(Cl)cc2Cl)[C@H](O)[C@@H](O)[C@H]1O
